The source made the active and inactive calls. The rule behind the calls is not given here.
Assays:
[1] = test system: HEK293; test: Inhibition of Wnt/beta-catenin/Axin signaling (unknown origin) expressed in HEK293 cells assessed as decrease in Axin2 mRNA level after 48 hrs by qPCR analysis; assay type: cell-based; settings: Homo sapiens
How it was run: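 HEK293 cells were treated with compound for 48 h, harvested in TRIzol, and Wnt target gene mRNA was quantified by qPCR.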

[2] = test system: HEK293; test: Inhibition of Wnt (unknown origin)/FLAG-tagged human beta-catenin S33Y mutant signaling expressed in HEK293 cells harboring TCF/LEF-responsive luciferase at 100 nM measured after 24 hrs by luciferase reporter gene assay; assay type: cell-based
How it was run: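 HEK293 cells were transfected for 16 h with TOPFlash or FOPFlash, Renilla, and pcDNA3 wild-type or S33Y β-catenin. Compound was then added for a further 24 h. Firefly/Renilla dual-luciferase ratio was the read-out.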

[3] = test system: HEK293; test: Inhibition of Wnt/beta-catenin signaling (unknown origin) expressed in CK1alpha knock down HEK293 cells harboring TCF/LEF-responsive luciferase assessed as luminescence at 20 nM measured after 24 hrs by luciferase reporter gene assay relative to control; assay type: cell-based; parameters: scale not given: the % may be the effect or the level left; settings: Homo sapiens
How it was run: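 HEK293 cells were transfected with siRNA against GSK3β, Axin or CK1α using RNAiMAX for 36 h. Cells were then treated with or without compound at 20 nM for 24 h, and TCF/LEF luciferase reporter activity was read.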

[4] = target: Axin-1 (Homo sapiens) (UniProt O15169); test: Binding affinity to Axin1 (unknown origin) by SPR analysis
[5] = Inhibition of Wnt/beta-catenin signaling (unknown origin) expressed in HEK293 cells harboring GSK3B siRNA after 24 hrs by luciferase reporter gene assay; assay type: cell-based; settings: Homo sapiens, HEK293, 24 h
[6] = test system: HepG2; test: Inhibition of Wnt/beta-catenin deletion mutant signaling in human HepG2 cells at 50 nM after 24 hrs by luciferase reporter gene assay; assay type: cell-based
How it was run: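 HepG2 cells carry the CTNNB1 Δ25–140 deletion and were transfected with the TCF/LEF luciferase reporter constructs. Compound was applied and reporter luminescence measured; mean ± S.D., n = 3.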

[7] = species on record: Mus musculus; test: Inhibition of Wnt/beta-catenin/Axin signaling in mouse hepatocytes assessed as decrease in ACOT4 mRNA level at 5 uM by qPCR analysis; assay type: cell-based
How it was run: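 Normal mouse hepatocytes were treated with 5 μM compound, and lipogenic and gluconeogenic gene mRNA was measured by qPCR; mean ± S.D. of triplicates.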

[8] = test system: Mus musculus; test: Decrease in hepatic G6pase mRNA level in high fat diet fed C57BL/6J mouse at 40 mg/kg, ip administered every 2 days for 11 weeks by qPCR analysis; assay type: functional, organism-based
How it was run: (§1)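 Male mice, 8 weeks old, fed a 45% kcal fat diet for 6 weeks, then dosed i.p. every 2 days in corn oil vehicle for 11 weeks. Liver mRNA of the indicated genes was quantified at sacrifice; mean ± SEM, n = 5 per group.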

[9] = test system: Mus musculus; test: Decrease in hepatic SCD1 mRNA level in high fat diet fed C57BL/6J mouse at 40 mg/kg, ip administered every 2 days for 11 weeks by qPCR analysis; assay type: functional, organism-based; how it was run: as §1
[10] = test system: Mus musculus; test: Decrease in hepatic […] mRNA level in high fat diet fed C57BL/6J mouse at 40 mg/kg, ip administered every 2 days for 11 weeks by qPCR analysis; assay type: functional, organism-based; how it was run: as §1
[11] = test system: Mus musculus; test: Effect on hepatic Glp1 mRNA level in normal chow diet fed C57BL/6J mouse at 40 mg/kg, ip administered every 2 days for 11 weeks by qPCR analysis; assay type: ADME, organism-based; settings: in vivo
How it was run: (§2)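 Male mice, 8 weeks old, kept on normal chow throughout and dosed i.p. every 2 days in corn oil vehicle for 11 weeks. Body weight gain, liver/body weight ratio, and liver mRNA of the indicated genes were measured at sacrifice; mean ± SEM, n = 5 per group where stated.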

[12] = test system: Mus musculus; test: Effect on hepatic G6pase mRNA level in normal chow diet fed C57BL/6J mouse at 40 mg/kg, ip administered every 2 days for 11 weeks by qPCR analysis; assay type: ADME, organism-based; settings: in vivo; how it was run: as §2
[13] = test system: Mus musculus; test: Effect on hepatic FGF21 mRNA level in normal chow diet fed C57BL/6J mouse at 40 mg/kg, ip administered every 2 days for 11 weeks by qPCR analysis; assay type: ADME, organism-based; settings: in vivo; how it was run: as §2
[14] = test system: Mus musculus; test: Effect on hepatic FASN mRNA level in normal chow diet fed C57BL/6J mouse at 40 mg/kg, ip administered every 2 days for 11 weeks by qPCR analysis; assay type: ADME, organism-based; settings: in vivo; how it was run: as §2
[15] = test system: Mus musculus; test: Decrease in liver weight adjusted by body weight gain in high fat diet fed C57BL/6J mouse at 40 mg/kg, ip administered every 2 days for 11 weeks; assay type: functional, organism-based
How it was run: (§3)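 Male mice, 8 weeks old, 24–27 g, given a 45% kcal fat diet for 6 weeks, then dosed i.p. every 2 days in corn oil vehicle with the diet continued. Sacrifice was about 24 h after the last dose. Liver was examined by H&E. Liver and serum triglyceride were measured by kit. Serum chemistry was included, and liver/body weight ratio was calculated.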

[16] = test system: Mus musculus; test: Decrease in hepatic lipid accumulation in high fat diet fed C57BL/6J mouse at 40 mg/kg, ip administered every 2 days for 11 weeks; assay type: functional, organism-based; how it was run: as §3
[17] = test system: Mus musculus; test: Decrease in hepatic triglyceride content in high fat diet fed C57BL/6J mouse at 40 mg/kg, ip administered every 2 days for 11 weeks; assay type: functional, organism-based; how it was run: as §3
[18] = test system: Mus musculus; test: Decrease in serum cholesterol level in high fat diet fed C57BL/6J mouse at 40 mg/kg, ip administered every 2 days for 11 weeks; assay type: functional, organism-based; how it was run: as §3
[19] = Toxicity in high fat diet fed C57BL/6J mouse assessed as serum AST level at 40 mg/kg, ip administered every 2 days for 11 weeks (reference value: 131 +/- 15.6 U/L); assay type: organism-based; settings: in vivo
[20] = Toxicity in high fat diet fed C57BL/6J mouse assessed as serum cholesterol level at 40 mg/kg, ip administered every 2 days for 11 weeks (reference value: 316 +/- 25 mg/dl); assay type: organism-based; settings: in vivo
[21] = Toxicity in high fat diet fed C57BL/6J mouse assessed as serum creatinine level at 40 mg/kg, ip administered every 2 days for 11 weeks by Jaffe's reaction analysis (reference value: 0.3 +/- 0.02 mg/dl); assay type: organism-based; settings: in vivo
[22] = Toxicity in high fat diet fed C57BL/6J mouse assessed as serum LDH level at 40 mg/kg, ip administered every 2 days for 11 weeks (reference value: 469 +/- 67 U/L); assay type: organism-based; settings: in vivo
[23] = Toxicity in high fat diet fed C57BL/6J mouse assessed as serum uric acid level at 40 mg/kg, ip administered every 2 days for 11 weeks (reference value: 6.3 +/- 0.5 mg/dl); assay type: organism-based; settings: in vivo
[24] = Toxicity in normal chow diet fed C57BL/6J mouse assessed as serum cholesterol level at 40 mg/kg, ip administered every 2 days for 11 weeks (reference value: 183 +/- 16.6 mg/dl); assay type: organism-based; settings: in vivo
[25] = Toxicity in normal chow diet fed C57BL/6J mouse assessed as serum creatinine level at 40 mg/kg, ip administered every 2 days for 11 weeks by Jaffe's reaction analysis (reference value: 0.2 +/- 0.01 mg/dl); assay type: organism-based; settings: in vivo
[26] = Toxicity in normal chow diet fed C57BL/6J mouse assessed as serum BUN level at 40 mg/kg, ip administered every 2 days for 11 weeks (reference value: 19 +/- 1.8 mg/dl); assay type: organism-based; settings: in vivo
[27] = Toxicity in normal chow diet fed C57BL/6J mouse assessed as serum uric acid level at 40 mg/kg, ip administered every 2 days for 11 weeks (reference value: 4 +/- 0.2 mg/dl); assay type: organism-based; settings: in vivo

Chain of Axin-1 (Homo sapiens) (O15169 whole entry): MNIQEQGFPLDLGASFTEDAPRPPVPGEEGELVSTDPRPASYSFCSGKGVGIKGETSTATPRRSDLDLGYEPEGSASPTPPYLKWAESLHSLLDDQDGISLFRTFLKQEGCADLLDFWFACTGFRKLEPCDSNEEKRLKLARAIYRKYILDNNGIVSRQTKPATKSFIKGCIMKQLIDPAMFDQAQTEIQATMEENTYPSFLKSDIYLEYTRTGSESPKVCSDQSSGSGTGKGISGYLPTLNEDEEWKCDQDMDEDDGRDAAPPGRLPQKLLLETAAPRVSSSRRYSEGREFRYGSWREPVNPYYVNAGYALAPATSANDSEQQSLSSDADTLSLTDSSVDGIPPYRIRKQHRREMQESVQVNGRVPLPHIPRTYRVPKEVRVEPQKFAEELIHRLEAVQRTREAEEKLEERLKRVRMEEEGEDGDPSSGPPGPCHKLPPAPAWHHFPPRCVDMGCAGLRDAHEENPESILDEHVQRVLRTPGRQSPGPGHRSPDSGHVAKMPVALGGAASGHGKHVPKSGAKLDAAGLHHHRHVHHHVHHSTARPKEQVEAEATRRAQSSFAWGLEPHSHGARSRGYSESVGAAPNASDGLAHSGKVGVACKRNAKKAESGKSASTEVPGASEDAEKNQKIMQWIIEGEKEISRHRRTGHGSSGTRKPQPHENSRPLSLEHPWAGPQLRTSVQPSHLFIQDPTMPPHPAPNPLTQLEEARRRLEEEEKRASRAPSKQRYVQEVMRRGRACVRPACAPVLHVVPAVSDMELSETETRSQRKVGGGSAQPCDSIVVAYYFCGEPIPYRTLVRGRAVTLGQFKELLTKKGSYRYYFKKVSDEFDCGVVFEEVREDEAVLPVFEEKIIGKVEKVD

Q: For Cc1ccccc1-n1nnc(C(=O)Nc2ccc3ccccc3n2)c1C, which inhibition [1] is on record?
A: The inhibition was “Active”.

Q: And the inhibition [2]?
A: The inhibition was “Active”.

Q: And the Activity [3]?
A: The Activity was 52%.

Q: What about the Activity [4] of the same molecule?
A: The Activity was “inactive”.

Q: And the IC50 [5]?
A: The IC50 was 0.034 µM.

Q: And the inhibition [6]?
A: Its inhibition is “inactive”.

Q: What about the inhibition [7] of the same molecule?
A: The inhibition was “Active”.

Q: And the Activity [8]?
A: The Activity was “Active”.

Q: What about the Activity [9] of the same molecule?
A: The Activity was “Active”.

Q: And the Activity [10]?
A: The Activity was “Active”.

Q: What about the Activity [11] of the same molecule?
A: The Activity was “Non-Toxic”.

Q: What about the Activity [12] of the same molecule?
A: Its Activity is “Non-Toxic”.

Q: What about the Activity [13] of the same molecule?
A: The Activity was “Non-Toxic”.

Q: And the Activity [14]?
A: Its Activity is “Non-Toxic”.

Q: What about the Activity [15] of the same molecule?
A: Its Activity is “Active”.

Q: And the Activity [16]?
A: The Activity was “Active”.

Q: And the Activity [17]?
A: The Activity was “Active”.

Q: What about the Activity [18] of the same molecule?
A: The Activity was “Active”.

Q: And the Activity [19]?
A: Its Activity is 94.8 U/L.

Q: And the Activity [20]?
A: Its Activity is 223 mg/dL.

Q: What about the Activity [21] of the same molecule?
A: The Activity was 0.2 mg/dL.

Q: What about the Activity [22] of the same molecule?
A: The Activity was 313 U/L.

Q: And the Activity [23]?
A: Its Activity is 4.8 mg/dL.

Q: What about the Activity [24] of the same molecule?
A: The Activity was 194 mg/dL.

Q: And the Activity [25]?
A: Its Activity is 0.2 mg/dL.

Q: And the Activity [26]?
A: The Activity was 21.8 mg/dL.

Q: What about the Activity [27] of the same molecule?
A: Its Activity is 3.8 mg/dL.

From ChEMBL document CHEMBL4371095, “Triazole-Based Inhibitors of the Wnt/β-Catenin Signaling Pathway Improve Glucose and Lipid Metabolisms in Diet-Induced Obese Mice” (J Med Chem, 2019)
